Screening data (PubChem BioAssay)
An excerpt weighted towards active compounds, which were near 3.5% of everything screened.
MrgX1 antag: human MrgX1 receptor antagonism, primary screen | Q96LB2 | AID 588676 | B-score at 10 µM | actives 1.3% (n = 310,000) | MRGX1-HEK293 calcium flux, Fluo-4, BAM8-22 antagonism; active compounds read low;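 active = calcium-response B-score plate-corrected more than 3 library SD below zero, starting fluorescence within 5 deviations, no agonist response on first addition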;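 also: peak minus trough fluorescence over baseline after final BAM8-22 challenge near maximal dose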
Target sequence (Q96LB2 whole entry, looked up): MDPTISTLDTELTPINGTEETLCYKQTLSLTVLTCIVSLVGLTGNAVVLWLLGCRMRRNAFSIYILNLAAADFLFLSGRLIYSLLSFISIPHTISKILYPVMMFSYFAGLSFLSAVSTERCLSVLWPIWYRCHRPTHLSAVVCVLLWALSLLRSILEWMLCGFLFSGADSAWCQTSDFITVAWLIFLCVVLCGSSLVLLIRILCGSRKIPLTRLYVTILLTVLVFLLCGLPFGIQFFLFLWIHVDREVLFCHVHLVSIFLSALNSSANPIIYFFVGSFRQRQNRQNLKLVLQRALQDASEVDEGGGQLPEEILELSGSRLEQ
RGS4 pot: RGS4 potentiation or activation; actives 0.92% (n = 310,000); B-score at 10 µM; HEK293 M3R/inducible RGS4, carbachol calcium flux Fluo4; active compounds read low;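 active = B-score of the integrated calcium signal more than 4 SD below the library mean, with starting fluorescence not abnormally high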;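 also: negative B-score means reduced calcium response which marks RGS4 activation or potentiation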
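test system = HEK293 cells with stable M3R and inducible RGS4 | schedule = recording 10 s baseline at 1 Hz, 100 s post-agonist | technique = Fluo4-AM (2 µM) calcium-flux fluorescence, kinetic read | measure = Agonist-evoked peak-minus-minimum fluorescence over baseline, integrated ratio, B score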
MrgX1 ag: agonists of human MrgX1 receptor. Q96LB2. MrgX1-HEK293 cells, Fluo-4 calcium fluorescence, agonist mode; active compounds read high. B-score at 10 µM. actives 0.44% (n = 310,000). AID 588627;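 active = calcium response B-score plate-corrected fluorescence ratio at least 3 library SD, with starting fluorescence B-score inside 5 SD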
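times = overnight plating, then 30 min 37 °C plus 30 min room-temperature dye loading | assay system = stable human MrgX1 HEK293 cell line | input = fifteen thousand cells per well | signal = kinetic calcium dye fluorescence, Fluo-4 NW | dosing = compound delivered in addition one of three | read-out = B-scored fluorescence response ratio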
MrgX1 PAM: allosterically activates human MrgX1 receptor signaling. Q96LB2. MrgX1-HEK293, Fluo-4 calcium flux, FDSS; active compounds read high. B-score at 10 µM. actives 0.63% (n = 310,000). AID 588675;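 active = plate-corrected calcium response at least 3 library SD above typical, normal starting fluorescence, not activating the receptor alone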;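 also: compound read alongside a low EC10 to EC30 dose of BAM8-22 agonist; peak minus trough fluorescence over baseline measured at the second addition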
RGS4 block: human RGS4 inhibition; HEK293 M3R/RGS4 inducible, Fluo-4 calcium flux; active compounds read high; triggered by carbachol at its EC20; actives 0.45% (n = 310,000); P49798; AID 463165; B-score at 10 µM;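 active = B-score, a plate-corrected calcium signal, over three deviations above library mean, with baseline fluorescence within five deviations of library mean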;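 also: RGS4 expression induced by doxycycline in cells with stable M3 receptor; B-score is computed from the integrated fluorescence ratio over baseline after carbachol; higher B-score means a larger calcium signal and so more RGS4 inhibition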
Target sequence (P49798 whole entry, looked up): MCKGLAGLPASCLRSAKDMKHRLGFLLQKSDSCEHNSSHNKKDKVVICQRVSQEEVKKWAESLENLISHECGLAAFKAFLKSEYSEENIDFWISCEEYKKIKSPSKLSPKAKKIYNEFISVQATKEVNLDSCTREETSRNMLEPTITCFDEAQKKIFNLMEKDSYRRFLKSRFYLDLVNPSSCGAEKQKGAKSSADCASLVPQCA
RGS4 activ val: RGS4 activation, validation assay. shares compounds with RGS4 pot. HEK293 M3R/RGS4 inducible, carbachol calcium flux Fluo4. inhibition, % at 10 µM. actives 89% (n = 1,100). AID 602282;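 active = inhibition above 3 SD of the buffer control wells, cut at about 41% in these data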;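 also: signal is the integrated peak-minus-minimum Fluo4 fluorescence over baseline ratio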
RGS4 act ctr: counter-screen for RGS4 activators: effect in non-induced cells | shares compounds with RGS4 pot | HEK293 M3R non-induced RGS4, Fluo4 calcium flux; after carbachol challenge at its EC90 | inhibition, % at 10 µM | actives 82% (n = 1,100) | AID 602283;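 active = inhibition exceeding 3 SD of buffer-only control wells, cut at about 26% in these data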;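 also: percent drop in integrated peak-minus-baseline over baseline Fluo4 ratio after carbachol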
Starred values were filed as active, the others as inactive; i = inactive; / = not tested or not shown.

SMILES	MrgX1 antag	RGS4 pot	MrgX1 ag	MrgX1 PAM	RGS4 block	RGS4 activ val	RGS4 act ctr
CCOC(=O)N1CCN(CCC(=O)Nc2cccc(Cl)c2C)CC1	i	i	i	i	i	/	/
N#Cc1ccc(C(=O)NCC(c2ccco2)N2CCCC2)cc1 (configuration not stated)	i	i	i	i	i	/	/
CC(C)CCN1C(=O)c2cccc3c(N)ccc(c23)C1=O	i	-7.8*	i	i	i	99*	95*
C/C(=C\C=C(C#N)C#N)c1cc(C#N)c(N)o1	/	-8.3*	/	/	i	62*	57*
CC(C)C(=O)N1CCN(c2ccccc2NC(=O)COc2ccccc2)CC1	i	i	i	i	i	/	/
CN1CCN(C(=S)c2ccc(OCC(=O)Nc3cccc(C(F)(F)F)c3)cc2)CC1	i	i	i	i	i	/	/
COc1ccc(C(=O)Nc2ccccc2[N+](=O)[O-])cc1S(=O)(=O)N1CCOCC1	i	i	i	i	i	/	/
CCN(Cc1ccccc1)C(c1cccs1)c1nnnn1C1CCCCC1 (configuration not stated)	i	i	i	i	i	/	/
CC1=C(c2ccccc2)SC2=NCCN21	i	-9.7*	i	i	i	75*	31*
COC(=O)COc1ccc(-n2cnnn2)cc1	i	i	i	i	i	/	/
O=C(CN1C(=O)NC2(CCCCC2)C1=O)Nc1ccccc1N1CCCC1	i	i	i	i	i	/	/
Cc1ccccc1-c1n[nH]c(=S)n1/N=C/C=C/c1ccco1	i	-8*	i	i	i	89*	44*
CC1(C)CC(=O)c2c(O)cc(OCC(=O)Nc3ccc(S(N)(=O)=O)cc3)cc2O1	i	i	i	i	i	/	/
CN1CCN(CC(=O)Nc2c(C(=O)c3ccccc3)oc3ccccc23)CC1	i	-10*	i	i	i	70*	27*
O=c1[nH]cc(S(=O)(=O)N2CCCc3ccccc32)c(=O)[nH]1	i	i	i	i	i	/	/
Cc1ccc(S(=O)(=O)Nc2cccc(C(=O)NCC(c3ccco3)N(C)C)c2)cc1F (configuration not stated)	i	-8.2*	i	i	i	66*	84*
CCN(CC1CCCN(CCc2cccc(F)c2)C1)C(=O)c1cc2ccccc2o1 (configuration not stated)	i	-7.7*	i	i	i	78*	30*
Cc1ccc(NC(=O)C(=O)Nc2ccc(C)cn2)nc1	i	i	i	i	i	/	/
Cc1ccc(-c2cn(-c3ccccc3)c3[n+]2CCCS3)cc1	i	i	i	i	i	/	/
CCc1nc(SCC(=O)N2CCCc3ccccc32)c2oc3ccccc3c2n1	i	-9.4*	i	i	i	90*	71*
COc1cccc(OCCOc2ccccc2[N+](=O)[O-])c1	i	i	i	i	i	/	/
COc1cccc(CCN2C(=O)C(=O)N([C@@H](CNCc3ccccc3)Cc3ccccc3F)C[C@@H]2C(C)(C)C)c1	i	/	i	i	/	/	/
CCn1c(COc2ccc3c(c2)CCCC3)nnc1SCC(=O)Nc1ccc(C(=O)OC)cc1	i	i	i	i	i	/	/
CC(=O)c1ccc(NC(=O)Cn2nc(C)c([N+](=O)[O-])c2C)cc1	i	i	i	i	i	/	/
CCO[C@@H]1OC(C(N)=O)=C[C@H](c2ccc3c(c2)OCO3)[C@H]1CCCO	i	i	i	i	i	/	/
SMILES	MrgX1 antag	RGS4 pot	MrgX1 ag	MrgX1 PAM	RGS4 block	RGS4 activ val	RGS4 act ctr
OC(CN1CCCCC1)CN(c1ccccc1)c1ccccc1 (configuration not stated)	i	-9.8*	i	i	i	90*	58*
COc1ccc(C(=O)N/N=C2/SCC(=O)N2Cc2ccc3c(c2)OCO3)cc1OC	i	i	i	i	i	/	/
CCc1ccc(N2CC(C(=O)Nc3ccc(F)cc3)CC2=O)cc1 (configuration not stated)	i	i	i	i	i	/	/
CCn1c2ccccc2c2cc(NC(=O)c3ccc(Br)o3)ccc21	-7.5*	i	i	i	i	/	/
S=c1[nH]nc(-c2ccc(Cl)cc2)n1Cc1ccccc1	i	-8.9*	i	i	i	81*	36*
COc1ccc(OC)c(S(=O)(=O)N2CCN(c3ccccc3)CC2)c1	i	i	i	i	i	/	/
CCN(CC)CCNC(=O)c1ccc(NC(=O)c2cccc(S(=O)(=O)Nc3ccc(C)cc3)c2)cc1	i	-12*	i	i	i	92*	69*
Cc1cc2c3c(c1)C(C)CC(C)(C)N3C(=O)C2=O (configuration not stated)	i	i	i	i	i	/	/
O=S(=O)(Nc1ccc(Cl)cc1)c1ccc(N2CCOCC2)c(NC(=S)NC2CC2)c1	i	-12*	i	i	i	0	0
COc1ccc(NS(=O)(=O)c2cccc(C(=O)NNC(=O)c3cccn3C)c2)cc1	i	i	i	i	i	/	/
CCOC(=O)c1ccc(N2C(=O)C3CC=CCC3C2=O)cc1 (configuration not stated)	i	i	i	i	i	/	/
c1ccc(-c2cc(-c3nc4ccccc4[nH]3)c3ccccc3n2)cc1	i	-9.6*	i	i	i	94*	77*
N#Cc1ccsc1NC(=O)CCN1CCN(C(c2ccccc2)c2ccccc2)CC1	i	-9.1*	i	i	i	74*	84*
COc1ccc(-c2csc3ncnc(N4CCN(c5ccc(OC)cc5)CC4)c23)cc1	i	i	i	i	i	/	/
c1ccc(Oc2cccc(OCCCCN3CCCC3)c2)cc1	i	-11*	i	i	i	94*	88*
COC(=O)C(O)(CC(=O)Nc1ccc(Cl)cc1Cl)C(F)(F)F (configuration not stated)	i	-9.2*	i	i	i	0	0
COc1cc(/C=C(\NC(=O)c2ccccc2)C(=O)NC(C(=O)O)c2ccccc2)cc(OC)c1OC (configuration not stated)	i	i	i	i	i	/	/
Cc1ccc(Oc2ccc(NC(=O)Cn3ccsc3=N)cc2)cc1	i	-8.8*	45*	i	i	89*	52*
Cn1c(=O)[nH]c2nnc(-c3ccc(Cl)c(Cl)c3)nc2c1=O	i	-8.9*	i	i	i	0	0
